Assay results published in ChEMBL document CHEMBL3994644, “Discovery of AAT-008, a novel, potent, and selective prostaglandin EP4 receptor antagonist” (Bioorg Med Chem Lett, 2017).
In brackets after ≈: the same amount, converted by molar mass.

Tests used:
CYP3A = assay: Inhibition of CYP3A (unknown origin) at 1 uM relative to control; type: ADME; settings: human
Outline: (§1)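 CYP1A, CYP2C9, CYP2C19, CYP2D6 and CYP3A activities were each tested with 1 µM test article. Results are given as percent inhibition of enzyme activity.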

[1] = Cmax in Beagle dog at 1 mg/kg, po; type: ADME, organism-based, Canis lupus familiaris; parameters: dose 1 mg/kg, route oral; settings: in vivo
Outline: (§2)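 Single 1 mg/kg dose given IV or PO to rats, dogs and monkeys. Plasma pharmacokinetic parameters were derived and reported as mean SD, N = 4.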

[2] = Tmax in cynomolgus monkey at 1 mg/kg, po; type: ADME, organism-based, Macaca fascicularis; settings: in vivo
Outline: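 Oral administration of the compound; Tmax is from plasma concentration–time profiles. Values are mean SD of N = 4 animals per species.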

[3] = Total clearance in Beagle dog at 1 mg/kg, iv; type: ADME, organism-based, Canis lupus familiaris; settings: in vivo
Outline: (§3)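 A single intravenous injection at 1 mg/kg was given. Plasma concentration–time data gave total clearance (CL_total, mL/min/kg) and steady-state volume of distribution (Vd_ss, L/kg). Values are mean SD of N = 4 animals per species.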

[4] = Elimination half life in cynomolgus monkey at 1 mg/kg, iv; type: ADME, organism-based, Macaca fascicularis; settings: in vivo, read-out: beta t1/2 (converted); outline: as §2
[5] = AUC (0 to infinity) in Sprague-Dawley rat at 1 mg/kg, iv; type: ADME, organism-based; parameters: dose 1 mg/kg, route intravenous, time infinity; settings: in vivo; outline: as §2
[6] = molecular target: Prostaglandin E2 receptor EP4 subtype (Mus musculus, UniProt P32240); assay: Antagonist activity at mouse recombinant EP4 receptor assessed as inhibition of PGE2-induced cAMP level by cell based assay; type: functional; settings: read-out: pA2 (converted)
Chain of Prostaglandin E2 receptor EP4 subtype (Mus musculus, UniProt P32240) (P32240 whole entry): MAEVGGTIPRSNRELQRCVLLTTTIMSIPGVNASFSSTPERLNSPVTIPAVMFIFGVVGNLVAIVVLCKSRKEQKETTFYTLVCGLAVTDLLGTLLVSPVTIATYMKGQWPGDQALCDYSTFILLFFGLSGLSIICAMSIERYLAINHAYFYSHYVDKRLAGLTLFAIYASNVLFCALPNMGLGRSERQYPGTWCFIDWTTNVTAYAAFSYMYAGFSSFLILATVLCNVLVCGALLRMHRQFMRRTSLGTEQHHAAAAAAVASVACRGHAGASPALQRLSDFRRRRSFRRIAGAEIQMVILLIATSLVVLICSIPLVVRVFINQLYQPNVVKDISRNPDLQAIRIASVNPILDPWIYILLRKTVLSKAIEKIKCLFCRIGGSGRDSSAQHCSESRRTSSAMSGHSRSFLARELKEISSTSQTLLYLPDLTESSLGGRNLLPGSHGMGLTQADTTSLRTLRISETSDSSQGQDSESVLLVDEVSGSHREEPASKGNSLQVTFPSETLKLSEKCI
Outline: (§4)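 Functional antagonism was measured as inhibition of PGE2-induced cAMP in cells transfected with rodent EP4 (mouse or rat). The value is expressed as pA2.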

[7] = Lipophilicity, log D of the compound at pH 1.2; type: physicochemical; settings: buffer
[8] = Half life in hepatocytes (unknown origin); type: ADME, cell-based, Hepatocyte
[9] = Elimination half life in Beagle dog at 1 mg/kg, po; type: ADME, organism-based, Canis lupus familiaris; settings: in vivo, read-out: beta t1/2 (converted); outline: as §2
[10] = Tmax in Beagle dog at 1 mg/kg, po; type: ADME, organism-based, Canis lupus familiaris; settings: in vivo; outline: as §2
[11] = Lipophilicity, log D of the compound at pH 7.4; type: physicochemical; settings: buffer
[12] = Apparent permeability from apical to basolateral side in human Caco2 cells; type: ADME, cell-based; settings: Caco-2
Outline: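 Caco-2 monolayer permeability (Papp, apical to basolateral) was measured under constant pH, with the apical side at pH 6.5 and the basolateral side at pH 7.4.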

[13] = Cmax in cynomolgus monkey at 1 mg/kg, po; type: ADME, organism-based, Macaca fascicularis; parameters: dose 1 mg/kg, route oral; settings: in vivo; outline: as §2
[14] = AUC (0 to infinity) in Beagle dog at 1 mg/kg, iv; type: ADME, organism-based, Canis lupus familiaris; parameters: dose 1 mg/kg, time infinity, route intravenous; settings: in vivo; outline: as §2
[15] = Half life in human liver microsomes; type: ADME, microsome
CYP2D6 = CYP2D6 (Homo sapiens, UniProt P10635); assay: Inhibition of CYP2D6 (unknown origin) at 1 uM relative to control; type: ADME; outline: as §1
Chain of CYP2D6 (P10635 whole entry): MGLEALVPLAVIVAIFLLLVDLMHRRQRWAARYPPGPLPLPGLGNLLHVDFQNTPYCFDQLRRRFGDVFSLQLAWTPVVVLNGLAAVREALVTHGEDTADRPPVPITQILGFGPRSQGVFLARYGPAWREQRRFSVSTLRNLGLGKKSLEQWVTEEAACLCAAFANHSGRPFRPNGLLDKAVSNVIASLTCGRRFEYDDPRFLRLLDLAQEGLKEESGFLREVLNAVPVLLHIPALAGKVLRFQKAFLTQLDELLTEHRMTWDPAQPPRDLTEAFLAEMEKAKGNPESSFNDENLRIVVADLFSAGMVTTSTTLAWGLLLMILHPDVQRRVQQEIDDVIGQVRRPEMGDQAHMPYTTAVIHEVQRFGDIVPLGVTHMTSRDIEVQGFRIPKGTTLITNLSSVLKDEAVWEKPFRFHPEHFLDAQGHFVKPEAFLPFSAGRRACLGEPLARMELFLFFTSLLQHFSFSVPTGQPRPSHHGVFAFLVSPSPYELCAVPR

[16] = molecular target: Prostaglandin E2 receptor EP4 subtype (Rattus norvegicus, UniProt P43114); assay: Antagonist activity at rat recombinant EP4 receptor assessed as inhibition of PGE2-induced cAMP level by cell based assay; type: functional; settings: read-out: pA2 (converted); outline: as §4
Chain of Prostaglandin E2 receptor EP4 subtype (Rattus norvegicus, UniProt P43114) (P43114 whole entry): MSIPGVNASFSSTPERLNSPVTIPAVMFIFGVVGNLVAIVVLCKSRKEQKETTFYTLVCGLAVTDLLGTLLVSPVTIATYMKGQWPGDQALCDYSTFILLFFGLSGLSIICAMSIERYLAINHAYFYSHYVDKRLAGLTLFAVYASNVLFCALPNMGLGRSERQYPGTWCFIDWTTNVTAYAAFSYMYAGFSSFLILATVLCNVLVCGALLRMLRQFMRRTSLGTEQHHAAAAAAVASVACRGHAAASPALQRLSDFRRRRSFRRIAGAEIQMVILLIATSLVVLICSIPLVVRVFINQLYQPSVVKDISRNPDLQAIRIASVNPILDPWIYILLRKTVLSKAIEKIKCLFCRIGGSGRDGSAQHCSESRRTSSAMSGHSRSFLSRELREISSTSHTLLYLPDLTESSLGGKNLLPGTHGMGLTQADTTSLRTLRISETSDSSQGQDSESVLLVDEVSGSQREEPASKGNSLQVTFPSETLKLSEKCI

[17] = Cmax in Sprague-Dawley rat at 1 mg/kg, po; type: ADME, organism-based; parameters: dose 1 mg/kg, route oral; settings: in vivo; outline: as §2
CYP1A = assay: Inhibition of CYP1A (unknown origin) at 1 uM relative to control; type: ADME; settings: human; outline: as §1
[18] = Lipophilicity, log D of the compound at pH 6.5; type: physicochemical; settings: buffer
[19] = Solubility of the compound in pH 6.5 PBS; type: physicochemical
[20] = Solubility of the compound in pH 1.2 simulated gastric fluid; type: physicochemical
[21] = AUC (0 to infinity) in cynomolgus monkey at 1 mg/kg, po; type: ADME, organism-based, Macaca fascicularis; parameters: dose 1 mg/kg, time infinity, route oral; settings: in vivo; outline: as §2
[22] = molecular target: T1, Prostaglandin E2 receptor EP3 subtype (Homo sapiens, UniProt P43115); assay: Antagonist activity at human EP3 receptor
T1 sequence (P43115 whole entry): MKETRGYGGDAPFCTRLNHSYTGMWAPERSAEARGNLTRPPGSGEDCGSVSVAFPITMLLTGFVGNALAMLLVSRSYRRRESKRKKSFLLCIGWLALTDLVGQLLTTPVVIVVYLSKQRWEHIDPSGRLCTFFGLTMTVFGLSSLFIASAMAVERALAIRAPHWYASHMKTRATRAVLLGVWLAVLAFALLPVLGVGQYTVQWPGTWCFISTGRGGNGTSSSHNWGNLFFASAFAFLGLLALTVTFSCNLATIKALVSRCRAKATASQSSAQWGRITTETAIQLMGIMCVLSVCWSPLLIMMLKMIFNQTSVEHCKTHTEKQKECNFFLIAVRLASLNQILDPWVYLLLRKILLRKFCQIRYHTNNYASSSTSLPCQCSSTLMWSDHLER

Rattus norvegicus = assay: Analgesic activity in po dosed rat model of chronic inflammatory pain assessed as inhibition of CFA-induced weight bearing deficit; type: functional
Outline: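 Chronic inflammatory pain was modelled in rats with CFA and read out as weight bearing deficit after oral dosing. The value is the minimum effective dose (MED, mg/kg PO).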

[23] = Volume of distribution at steady state in Beagle dog at 1 mg/kg, iv; type: ADME, organism-based, Canis lupus familiaris; settings: in vivo, read-out: Vdss; outline: as §3
[24] = Oral bioavailability in Beagle dog at 1 mg/kg; type: ADME, organism-based, Canis lupus familiaris; settings: in vivo; outline: as §2
Prostacyclin receptor = Prostacyclin receptor (Homo sapiens, UniProt P43119); assay: Antagonist activity at human IP receptor
Chain of Prostacyclin receptor (P43119 whole entry): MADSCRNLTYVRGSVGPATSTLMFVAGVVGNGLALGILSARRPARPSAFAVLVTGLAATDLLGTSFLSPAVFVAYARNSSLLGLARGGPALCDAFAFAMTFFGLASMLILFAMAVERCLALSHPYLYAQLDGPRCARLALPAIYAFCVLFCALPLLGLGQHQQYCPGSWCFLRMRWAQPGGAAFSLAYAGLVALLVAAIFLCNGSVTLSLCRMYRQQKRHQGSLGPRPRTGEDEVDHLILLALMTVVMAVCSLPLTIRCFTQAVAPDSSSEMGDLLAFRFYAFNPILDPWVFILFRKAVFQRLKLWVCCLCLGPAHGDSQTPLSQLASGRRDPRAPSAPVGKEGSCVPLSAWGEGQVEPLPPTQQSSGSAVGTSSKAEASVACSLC

Thromboxane A2 receptor = molecular target: T2, Thromboxane A2 receptor (Homo sapiens, UniProt P21731); assay: Antagonist activity at human platelet TP receptor
T2 sequence (P21731 whole entry): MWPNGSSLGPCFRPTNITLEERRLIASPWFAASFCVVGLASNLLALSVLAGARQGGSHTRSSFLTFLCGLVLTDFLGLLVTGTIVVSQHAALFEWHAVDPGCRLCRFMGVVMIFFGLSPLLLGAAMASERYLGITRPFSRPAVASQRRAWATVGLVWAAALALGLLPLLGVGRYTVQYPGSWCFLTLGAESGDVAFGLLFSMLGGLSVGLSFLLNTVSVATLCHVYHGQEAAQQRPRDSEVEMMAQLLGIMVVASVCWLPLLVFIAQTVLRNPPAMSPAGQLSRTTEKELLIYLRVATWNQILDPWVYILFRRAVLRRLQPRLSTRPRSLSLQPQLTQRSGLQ

[25] = Elimination half life in Beagle dog at 1 mg/kg, iv; type: ADME, organism-based, Canis lupus familiaris; settings: in vivo, read-out: beta t1/2 (converted); outline: as §2
[26] = molecular target: Prostaglandin E2 receptor EP4 subtype (Homo sapiens, UniProt P35408); assay: Displacement of [3H]PGE from human EP4 receptor expressed in HEK293 cell membranes
Chain of Prostaglandin E2 receptor EP4 subtype (Homo sapiens, UniProt P35408) (P35408 whole entry): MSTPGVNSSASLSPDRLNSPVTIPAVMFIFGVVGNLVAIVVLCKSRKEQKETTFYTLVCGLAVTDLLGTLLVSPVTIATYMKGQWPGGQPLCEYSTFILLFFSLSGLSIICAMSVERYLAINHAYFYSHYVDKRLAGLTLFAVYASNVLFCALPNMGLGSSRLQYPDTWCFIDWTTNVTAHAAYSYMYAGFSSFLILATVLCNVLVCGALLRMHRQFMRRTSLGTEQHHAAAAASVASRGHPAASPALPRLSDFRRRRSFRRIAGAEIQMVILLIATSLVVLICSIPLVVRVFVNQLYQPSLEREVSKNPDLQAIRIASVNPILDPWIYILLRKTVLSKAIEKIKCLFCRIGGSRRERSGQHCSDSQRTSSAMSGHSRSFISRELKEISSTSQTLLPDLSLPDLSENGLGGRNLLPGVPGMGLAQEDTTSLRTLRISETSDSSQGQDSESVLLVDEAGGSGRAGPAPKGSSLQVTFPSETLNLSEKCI
Outline: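 Membrane binding assay using [3H]PGE2 with membranes from HEK-293 cells expressing human EP4. The value is expressed as Ki.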

[27] = Oral bioavailability in Sprague-Dawley rat at 1 mg/kg; type: ADME, organism-based; settings: in vivo; outline: as §2
[28] = Oral bioavailability in cynomolgus monkey at 1 mg/kg; type: ADME, organism-based, Macaca fascicularis; settings: in vivo; outline: as §2
CYP2C9 = CYP2C9 (Homo sapiens, UniProt P11712); assay: Inhibition of CYP2C9 (unknown origin) at 1 uM relative to control; type: ADME; outline: as §1
Chain of CYP2C9 (P11712 whole entry): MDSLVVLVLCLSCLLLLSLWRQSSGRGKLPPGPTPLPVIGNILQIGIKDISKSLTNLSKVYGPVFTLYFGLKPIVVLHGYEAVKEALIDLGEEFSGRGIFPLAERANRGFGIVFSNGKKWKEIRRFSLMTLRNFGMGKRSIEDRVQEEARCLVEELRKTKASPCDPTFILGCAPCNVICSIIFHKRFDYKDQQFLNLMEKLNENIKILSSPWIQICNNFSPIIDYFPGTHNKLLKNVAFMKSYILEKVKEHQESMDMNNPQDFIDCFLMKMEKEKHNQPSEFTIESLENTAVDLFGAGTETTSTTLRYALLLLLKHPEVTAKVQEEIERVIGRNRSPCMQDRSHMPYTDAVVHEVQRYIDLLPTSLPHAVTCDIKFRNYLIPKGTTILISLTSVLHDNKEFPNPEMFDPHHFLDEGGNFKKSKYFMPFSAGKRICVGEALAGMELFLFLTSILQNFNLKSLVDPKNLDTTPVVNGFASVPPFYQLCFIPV

CYP2C19 = CYP2C19 (Homo sapiens, UniProt P33261); assay: Inhibition of CYP2C19 (unknown origin) at 1 uM relative to control; type: ADME; outline: as §1
Chain of CYP2C19 (P33261 whole entry): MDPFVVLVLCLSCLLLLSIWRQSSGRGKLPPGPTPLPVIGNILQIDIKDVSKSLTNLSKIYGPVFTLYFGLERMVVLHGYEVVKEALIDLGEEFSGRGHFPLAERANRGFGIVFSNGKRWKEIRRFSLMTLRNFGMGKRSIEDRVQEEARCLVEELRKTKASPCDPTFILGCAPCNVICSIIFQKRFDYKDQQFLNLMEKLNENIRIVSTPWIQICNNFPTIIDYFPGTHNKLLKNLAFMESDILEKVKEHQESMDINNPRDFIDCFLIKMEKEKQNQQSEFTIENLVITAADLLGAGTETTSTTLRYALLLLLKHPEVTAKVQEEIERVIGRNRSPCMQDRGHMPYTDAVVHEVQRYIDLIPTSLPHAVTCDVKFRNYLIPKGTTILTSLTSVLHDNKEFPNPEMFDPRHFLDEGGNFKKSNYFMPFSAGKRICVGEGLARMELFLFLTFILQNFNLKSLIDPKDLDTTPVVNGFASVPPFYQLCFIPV

[29] = Total clearance in Sprague-Dawley rat at 1 mg/kg, iv; type: ADME, organism-based; settings: in vivo; outline: as §3

## C[C@H](NC(=O)c1cc(Cl)cnc1Oc1cccc(F)c1)c1ccc(C(=O)O)cc1
CYP3A
  inhibition at 1 µM: < 5%
[1]
  Cmax: 1450 ng/mL
[2]
  Tmax: 8 h
[3]
  clearance: 2.3 mL/min/kg
[4]
  half-life: 14.5 h
[5]
  AUC(0-inf): 9620 ng·h/mL
[6]
  Kb: 1 nM
[7]
  logD: 3.8
[8]
  half-life: > 6 h
[9]
  half-life: 7.95 h
[10]
  Tmax: 0.438 h
[11]
  logD: 0.7
[12]
  Papp A→B: 20.1 ×10⁻⁶ cm/s
[13]
  Cmax: 76 ng/mL
[14]
  AUC(0-inf): 7490 ng·h/mL
[15]
  half-life: > 2 h
CYP2D6
  inhibition at 1 µM: < 5%
[16]
  Kb: 4.57 nM
[17]
  Cmax: 994 ng/mL
CYP1A
  inhibition at 1 µM: < 5%
[18]
  logD: 1.5
[19]
  solubility: 73 µg/mL (≈ 176 µM)
[20]
  solubility: 0.29 µg/mL (≈ 0.699 µM)
[21]
  AUC(0-inf): 2460 ng·h/mL
[22]
  IC50: > 20000 nM
  Ki: > 6000 nM
Rattus norvegicus
  inhibition: Dose-dependent effect
Rattus norvegicus; read-out: MED
  minimal effective dose: 1 mg/kg
[23]
  Vd: 1.21 L/kg
[24]
  bioavailability: 80.6%
Prostacyclin receptor
  Ki: > 6000 nM
Thromboxane A2 receptor
  Ki: > 6000 nM
[25]
  half-life: 8.43 h
[26]
  IC50: 2.4 nM
  Ki: 0.97 nM
[27]
  bioavailability: 73.6%
[28]
  bioavailability: 73.3%
CYP2C9
  inhibition at 1 µM: < 5%
CYP2C19
  inhibition at 1 µM: < 5%
[29]
  clearance: 1.75 mL/min/kg
